# Test system: MDA-MB-231
# Assay: Antiproliferative activity against human MDA-MB-231 cells incubated for 24 hrs by MTT assay
# Format: functional, cell-based
# Conditions: MDA-MB-231, 24 h
# Procedure, shortened: (§1)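 MDA-MB-231 cells grown in DMEM with 10% FBS under 5% CO2 were seeded at 5×10^4 cells/ml. After 24 h, a concentration series was added for 24, 48 or 72 h and viability was read by MTT. IC50 is mean ± SD of triplicates.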
row,SMILES,IC50
1,COc1cccc(Nc2ccnc(N3CCN(C(=O)c4ccc(Cl)cc4Cl)CC3)n2)c1,11.3 µM
2,O=C(c1ccc2c(c1)OCO2)N1CCN(c2nccc(Oc3cc(Cl)cc(Cl)c3)n2)CC1,> 50 µM
3,CN1CCN(CC(=O)N2CCN(c3nccc(Oc4cc(Cl)cc(Cl)c4)n3)CC2)CC1,24.7 µM
4,COc1cccc(Nc2ccnc(N3CCN(C(=O)Nc4ccccc4Cl)CC3)n2)c1,5.26 µM
5,C#Cc1cccc(Nc2ncnc3cc(OCCOC)c(OCCOC)cc23)c1 [ERLOTINIB],55.5 µM
6,COc1cccc(Nc2cc(N3CCN(C(=O)Nc4ccccc4Cl)CC3)ncn2)c1,2.8 µM
7,CC(C)(C(=O)N1CCN(c2nccc(Oc3cc(Cl)cc(Cl)c3)n2)CC1)c1cc(C(F)(F)F)cc(C(F)(F)F)c1,> 50 µM
8,O=C(c1ccc(C(F)(F)F)cc1)N1CCN(c2nccc(Oc3cc(Cl)cc(Cl)c3)n2)CC1,12.5 µM
9,COc1cccc(Nc2cc(N3CCN(C(=O)c4ccc(Cl)cc4Cl)CC3)ncn2)c1,7.23 µM
10,O=C(Nc1ccc(C(F)(F)F)cc1)N1CCN(c2nccc(NCc3ccccc3)n2)CC1,2.45 µM
11,Cc1cnc(C(=O)N2CCN(c3nccc(Oc4cc(Cl)cc(Cl)c4)n3)CC2)cn1,34.8 µM
12,COc1ccc(NC(=O)N2CCN(c3nccc(Oc4cc(Cl)cc(Cl)c4)n3)CC2)cc1,16.4 µM
13,O=C(CN1CCOCC1)N1CCN(c2nccc(Oc3cc(Cl)cc(Cl)c3)n2)CC1,37.6 µM
14,O=C1CC[C@@H](C(=O)N2CCN(c3nccc(Oc4cc(Cl)cc(Cl)c4)n3)CC2)N1,> 50 µM
15,COc1cccc(Nc2ccnc(N3CCN(C(=O)Nc4ccc(C(F)(F)F)cc4)CC3)n2)c1,1.24 µM
16,O=C(c1ccc(Cl)cc1Cl)N1CCN(c2nccc(NCc3ccccc3)n2)CC1,9.79 µM
17,O=C(Nc1ccccc1Cl)N1CCN(c2nccc(NCc3ccccc3)n2)CC1,1.59 µM
18,O=C(c1cc(Cl)ccn1)N1CCN(c2nccc(Oc3cc(Cl)cc(Cl)c3)n2)CC1,16.7 µM
19,O=C(Nc1ccc(C(F)(F)F)cc1)N1CCN(c2nccc(Oc3cc(Cl)cc(Cl)c3)n2)CC1,1.54 µM
20,O=C(Nc1cc(C(F)(F)F)cc(C(F)(F)F)c1)N1CCN(c2nccc(Oc3cc(Cl)cc(Cl)c3)n2)CC1,6.74 µM

# Other lines, results leading:
row,IC50,SMILES
1,16.8 µM,COc1ccccc1S(=O)(=O)N1CCN(c2nccc(Oc3cc(Cl)cc(Cl)c3)n2)CC1
2,> 50 µM,O=S(=O)(c1ccc(F)cc1)N1CCN(c2nccc(Oc3cc(Cl)cc(Cl)c3)n2)CC1
3,7.9 µM,O=C(Nc1cccc(Cl)c1)N1CCN(c2nccc(Oc3cc(Cl)cc(Cl)c3)n2)CC1
4,37.8 µM,O=C(c1cccc(Cl)c1)N1CCN(c2nccc(Oc3cc(Cl)cc(Cl)c3)n2)CC1
5,> 50 µM,O=C([C@H]1Cc2ccccc2N1)N1CCN(c2nccc(Oc3cc(Cl)cc(Cl)c3)n2)CC1
6,> 50 µM,O=C(c1ccccc1F)N1CCN(c2nccc(Oc3cc(Cl)cc(Cl)c3)n2)CC1
7,> 50 µM,O=S(=O)(c1ccccc1)N1CCN(c2nccc(Oc3cc(Cl)cc(Cl)c3)n2)CC1
8,> 50 µM,CC(C)(C)c1ccc(S(=O)(=O)N2CCN(c3nccc(Oc4cc(Cl)cc(Cl)c4)n3)CC2)cc1
9,11 µM,O=C(Nc1ccccc1Cl)N1CCN(c2nccc(Oc3cc(Cl)cc(Cl)c3)n2)CC1
10,> 50 µM,CC(=O)Nc1ccc(C(=O)N2CCN(c3nccc(Oc4cc(Cl)cc(Cl)c4)n3)CC2)cc1
11,17.9 µM,O=C(c1cccc(C(F)(F)F)c1)N1CCN(c2nccc(Oc3cc(Cl)cc(Cl)c3)n2)CC1
12,46.8 µM,O=C(Nc1ccc2ccccc2c1)N1CCN(c2nccc(Oc3cc(Cl)cc(Cl)c3)n2)CC1
13,18.4 µM,O=C(c1cccc(O)c1)N1CCN(c2nccc(Oc3cc(Cl)cc(Cl)c3)n2)CC1
14,24.8 µM,N#Cc1ccc(S(=O)(=O)N2CCN(c3nccc(Oc4cc(Cl)cc(Cl)c4)n3)CC2)cc1
15,11.6 µM,Cc1ccc(NC(=O)N2CCN(c3nccc(Oc4cc(Cl)cc(Cl)c4)n3)CC2)cc1
16,46.8 µM,COc1ccc(S(=O)(=O)N2CCN(c3nccc(Oc4cc(Cl)cc(Cl)c4)n3)CC2)cc1
17,24.8 µM,O=S(=O)(c1cccnc1)N1CCN(c2nccc(Oc3cc(Cl)cc(Cl)c3)n2)CC1
18,35.2 µM,O=C(c1ccc[nH]1)N1CCN(c2nccc(Oc3cc(Cl)cc(Cl)c3)n2)CC1
19,11.8 µM,O=C(c1ccc(Cl)cc1Cl)N1CCN(c2nccc(Oc3cc(Cl)cc(Cl)c3)n2)CC1
20,> 50 µM,Cc1cccc(C(=O)N2CCN(c3nccc(Oc4cc(Cl)cc(Cl)c4)n3)CC2)c1
21,> 50 µM,O=C(c1ccc2ncccc2c1)N1CCN(c2nccc(Oc3cc(Cl)cc(Cl)c3)n2)CC1

# Test system: MDA-MB-231
# Assay: Antiproliferative activity against human MDA-MB-231 cells incubated for 72 hrs by MTT assay
# Format: functional, cell-based
# Conditions: MDA-MB-231, 72 h
# Procedure, shortened: as §1
row,IC50,SMILES
1,30.1 µM,C#Cc1cccc(Nc2ncnc3cc(OCCOC)c(OCCOC)cc23)c1 [ERLOTINIB]

# Test system: MDA-MB-231
# Assay: Antiproliferative activity against human MDA-MB-231 cells incubated for 48 hrs by MTT assay
# Format: functional, cell-based
# Conditions: MDA-MB-231, 48 h
# Procedure, shortened: as §1
row,IC50,SMILES
1,33.5 µM,C#Cc1cccc(Nc2ncnc3cc(OCCOC)c(OCCOC)cc23)c1 [ERLOTINIB]
